From ChEMBL document CHEMBL3272288, “Cannabinoids. Synthesis and central nervous system activity of 8-substituted 10-hydroxy-5,5-dimethyl-5H-[1]benzopyrano[4,3-c]pyridine and derivatives” (1977)
Calls of active or inactive are those of the source. The rule behind the calls is not given here.

Key:
[1] = tested on: Mus musculus; test: Antidepressant activity in mouse assessed as potentiation of (+/-)Dopa-induced motor responses at 5 mg/kg, po challenged with Dopa after 4 hrs compound treatment; type: functional, organism-based; design: dose 5 mg/kg
[2] = tested on: Rattus norvegicus; test: Analgesic activity in po dosed Sprague-Dawley rat by tail flick assay; type: functional
[3] = tested on: Mus musculus; test: Antianxiety activity in albino BALB/cJ mouse assessed as decrease in foot shock-induced fighting behavior at 10 mg/kg, po by tranquilizer activity test; type: functional
[4] = tested on: Canis familiaris; test: Antianxiety activity in po dosed beagle-like dog assessed as minimum dose required to produce moderate ataxia; type: functional, Canis lupus familiaris
In short: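 Minimum dose producing ataxia, with two or more dogs per dose.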

[5] = tested on: Rattus norvegicus; test: Antipsychotic activity in Long-Evens rat assessed as reduction in methamphetamine-induced hyperactivity at 10 mg/kg, po; type: functional
[6] = tested on: Felis catus; test: Sedative-hypnotic activity in cat assessed as change in total sleep time at 5 mg/kg, po after 12 hrs; type: functional
In short: (§1)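 Total sleep time was recorded 12 h after drug, with two or more cats per dose. The value is the change in minutes from paired control experiments; a negative value means decreased sleep.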

[7] = tested on: Mus musculus; test: Analgesic activity in po dosed mouse assessed as inhibition of acetic acid-induced writhing; type: functional
[8] = tested on: Rattus norvegicus; test: Antianxiety activity in Long-Evens rat assessed as decrease in motor activity at 5 mg/kg, po by tranquilizer activity test; type: functional
[9] = tested on: Rattus norvegicus; test: Antianxiety activity in Long-Evens rat assessed as decrease in motor activity at 10 mg/kg, po by tranquilizer activity test; type: functional
[10] = tested on: Felis catus; test: Sedative-hypnotic activity in cat assessed as change in total sleep time at 0.5 mg/kg, po after 12 hrs; type: functional; in short: as §1
[11] = tested on: Rattus norvegicus; test: Hyperexcitability activity in Long-Evens black-hooded rat assessed as behavioral responses to tactile stimulation at 10 mg/kg, po; type: functional, organism-based; design: dose 10 mg/kg
In short: (§2)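 Rats randomly split into groups of four, dosed orally, then held singly in a sound-attenuated room. At 1, 2, 3 and 4 h each was probed with a wooden rod and scored for exaggerated motor reaction, squeaking and biting (maximum 16 per response). Index is the summed score of the three responses divided by the maximum of 48.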

[12] = tested on: Rattus norvegicus; test: Antipsychotic activity in Long-Evens rat assessed as increase in methamphetamine-induced hyperactivity at 5 mg/kg, po; type: functional
[13] = tested on: Rattus norvegicus; test: Antipsychotic activity in Long-Evens rat assessed as increase in methamphetamine-induced hyperactivity at 10 mg/kg, po; type: functional
[14] = tested on: Rattus norvegicus; test: Antipsychotic activity in Long-Evens rat assessed as reduction in methamphetamine-induced hyperactivity at 20 mg/kg, po; type: functional
[15] = tested on: Rattus norvegicus; test: Hyperexcitability activity in Long-Evens black-hooded rat assessed as behavioral responses to tactile stimulation at 20 mg/kg, po; type: functional, organism-based; design: dose 20 mg/kg; in short: as §2
[16] = tested on: Felis catus; test: Sedative-hypnotic activity in cat assessed as change in total sleep time at 1 mg/kg, po after 12 hrs; type: functional; in short: as §1
[17] = tested on: Rattus norvegicus; test: Antipsychotic activity in Long-Evens rat assessed as reduction in methamphetamine-induced hyperactivity at 5 mg/kg, po; type: functional
[18] = tested on: Rattus norvegicus; test: Antipsychotic activity in Long-Evens rat assessed as reduction in methamphetamine-induced hyperactivity at 2 mg/kg, po; type: functional
[19] = tested on: Rattus norvegicus; test: Antianxiety activity in Long-Evens rat assessed as decrease in motor activity at 2 mg/kg, po by tranquilizer activity test; type: functional
[20] = tested on: Rattus norvegicus; test: Hyperexcitability activity in Long-Evens black-hooded rat assessed as behavioral responses to tactile stimulation at 80 mg/kg, po; type: functional, organism-based; design: dose 80 mg/kg; in short: as §2
[21] = tested on: Mus musculus; test: Antianxiety activity in albino BALB/cJ mouse assessed as decrease in foot shock-induced fighting behavior at 5 mg/kg, po by tranquilizer activity test; type: functional
[22] = tested on: Felis catus; test: Sedative-hypnotic activity in cat assessed as change in total sleep time at 0.1 mg/kg, po after 12 hrs; type: functional; in short: as §1
[23] = tested on: Rattus norvegicus; test: Antianxiety activity in Long-Evens rat assessed as decrease in motor activity at 20 mg/kg, po by tranquilizer activity test; type: functional
[24] = tested on: Felis catus; test: Sedative-hypnotic activity in cat assessed as change in total sleep time at 0.25 mg/kg, po after 12 hrs; type: functional; in short: as §1
[25] = tested on: Felis catus; test: Sedative-hypnotic activity in cat assessed as change in total sleep time at 2.5 mg/kg, po after 12 hrs; type: functional; in short: as §1
[26] = tested on: Mus musculus; test: Increase in foot shock-induced fighting behavior in albino BALB/cJ mouse at 5 mg/kg, po by tranquilizer activity test; type: functional
[27] = tested on: Rattus norvegicus; test: Antipsychotic activity in Long-Evens rat assessed as increase in methamphetamine-induced hyperactivity at 20 mg/kg, po; type: functional

SMILES | Activity [1] | ED50 [2] [mg/kg] | inhibition in vivo at 10 mg/kg [3] [%] | Activity [4] [mg/kg] | inhibition in vivo at 10 mg/kg [5] [%] | ED50 [7] [mg/kg] | inhibition in vivo at 5 mg/kg [8] [%] | inhibition in vivo at 10 mg/kg [9] [%] | Activity [11] | inhibition in vivo at 5 mg/kg [17] [%] | further results
COc1cc(C(C)CCCc2ccc(F)cc2)cc2c1-c1cnccc1C(C)(C)O2 (stereo not drawn) | Active | > 40 | 65 | 10 | 48 |  |  |  |  |  | Time [6]: 121 min
CCCCCC(C)C(C)c1cc(O)c2c(c1)OC(C)(C)c1cc[n+]([O-])cc1-2 (stereo not drawn) | Active | > 40 | 44 |  |  | 8.6 | 14 | 40 | inactive |  | Time [10]: 59 min; Activity [12]: 42%; Activity [13]: 12%
C=CCOc1cc(C(C)CCCc2ccc(F)cc2)cc2c1-c1cnccc1C(C)(C)O2 (stereo not drawn) | Active | > 40 | 17 |  | 20 |  |  |  |  |  | inhibition in vivo at 20 mg/kg [14]: 27%; Activity [15]: inactive
C#CCOc1cc(C(C)C(C)CCCCC)cc2c1-c1cnccc1C(C)(C)O2 (stereo not drawn) | Active | > 40 | 6 | 2 | 31 | > 40 | 27 |  | inactive |  | inhibition in vivo at 20 mg/kg [14]: 42%; Time [16]: 82 min; Time [6]: 114 min
C#CCN1CCC2=C(C1)c1c(O)cc(C(C)CCCc3ccc(F)cc3)cc1OC2(C)C (stereo not drawn) | Active | 3.7 | 47 | 1 |  | 5.3 |  | 57 | Active | 25 | Time [10]: 99 min
CCCCCC(C)C(C)c1cc(OC(=O)OCC)c2c(c1)OC(C)(C)c1ccncc1-2 (stereo not drawn) | Active |  | 12 |  |  | 5.2 | 93 |  |  | 66 | inhibition in vivo at 2 mg/kg [18]: 37%
CC(CCCc1ccc(F)cc1)c1cc(O)c2c(c1)OC(C)(C)c1cc[n+]([O-])cc1-2 (stereo not drawn) | Active | > 40 | 24 |  |  | > 10 | 18 |  | inactive | 16 | 
CCCCCC(C)C(C)c1cc(OC(C)=O)c2c(c1)OC(C)(C)c1ccncc1-2 (stereo not drawn) | Active |  | 48 | <5 |  | 3.3 | 86 |  |  | 46 | inhibition in vivo at 2 mg/kg [19]: 43%
CCCCCC(C)C(C)c1cc(OCCCN2CCCCC2)c2c(c1)OC(C)(C)c1ccncc1-2.Cl (stereo not drawn) | Active | > 40 |  |  | 15 |  |  |  |  |  | Time [6]: -153 min; Activity [20]: inactive; Activity [15]: inactive
C#CCN1CCC2=C(C1)c1c(O)cc(C(C)C(C)CCCCC)cc1OC2(C)C (stereo not drawn) | Active | 13.8 |  | 1 |  | 4.3 |  | 51 |  | 59 | inhibition in vivo at 5 mg/kg [21]: 48%; Time [22]: 100 min
CCCCCC(C)C(C)c1cc(OC)c2c(c1)OC(C)(C)c1ccncc1-2 (stereo not drawn) | Active | > 200 | 29 | 2 | 12 | 158 |  | 37 | inactive |  | inhibition in vivo at 20 mg/kg [23]: 46%; Time [16]: 58 min; Time [6]: 102 min; Activity [20]: inactive; Activity [12]: 15%
CCCCCC(C)C(C)c1cc(O)c2c(c1)OC(C)(C)c1ccncc1-2 (stereo not drawn) | Active | 3.07 | 36 | <1 |  | 3.3 | 79 |  |  | 61 | inhibition in vivo at 5 mg/kg [21]: 29%; Time [22]: 225 min; Time [24]: 193 min
CCCCCC(C)C(C)c1cc(OCC2CC2)c2c(c1)OC(C)(C)c1ccncc1-2 (stereo not drawn) | Active | > 40 |  |  | 1 |  |  |  |  |  | Time [25]: 105 min; Activity [20]: inactive; Activity [15]: inactive
CCCCCC(C)C(C)c1cc(OC(=O)CCCN2CCCCC2)c2c(c1)OC(C)(C)c1ccncc1-2.Cl (stereo not drawn) | Active |  |  |  |  | 4 | 43 | 63 | Active | 40 | Activity [26]: 3%
CCCCCc1cc(O)c2c(c1)OC(C)(C)[C@@H]1CCC(C)=C[C@@H]21 [DRONABINOL] | Active | 27.2 |  | 4 |  | 43 |  | 39 |  | 15 | inhibition in vivo at 5 mg/kg [21]: 36%; Time [16]: 29 min
CC(CCCc1ccc(F)cc1)c1cc(O)c2c(c1)OC(C)(C)c1ccncc1-2 (stereo not drawn) | Active | 5.7 |  |  |  | 7.1 | 34 |  |  | 40 | inhibition in vivo at 5 mg/kg [21]: 58%
CCCCCC(C)C(C)c1cc(OCCCN2CCOCC2)c2c(c1)OC(C)(C)c1ccncc1-2.Cl (stereo not drawn) | Active | > 40 |  |  |  |  |  |  |  |  | Time [6]: -11 min; Activity [20]: inactive; Activity [15]: inactive; Activity [13]: 13%; Activity [27]: 28%
